Here are results for four compounds from ChEMBL document CHEMBL1147030, “N-thiolated beta-lactams: Studies on the mode of action and identification of a primary cellular target in Staphylococcus aureus” (2007).

Activity calls are given as the source filed them. The calls are words filed in the database; no cut-off is given here.

Assay [1] has as its system Staphylococcus aureus. The assay is described as follows: Effect on RNA transcription in Staphylococcus aureus ATCC 25923 assessed as [3H]uridine incorporation after 20 mins relative to control. The class given is functional. Put shortly: (§1)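 Early log-phase cells in Luria Broth labelled with 3 μCi [methyl-3H]thymidine (DNA) or 3 μCi [5-3H]uridine (RNA), with or without drug at twice the MIC; ciprofloxacin (DNA) or rifampicin (RNA) as reference inhibitors, DMSO control. 50 μL samples taken at 5, 10, 20, 30, 45, 60 min into ice-cold 10% TCA; precipitated radioactivity by liquid scintillation, expressed relative to untreated control.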

Assay [2] relates to Staphylococcus aureus. The assay is described as follows: Growth inhibition against methicillin-susceptible Staphylococcus aureus ATCC 25923 after 2 hrs by agar dilution. It is filed as functional, organism-based.
Assay [3] has as its system Staphylococcus aureus. Briefly: Growth inhibition against […] Staphylococcus aureus ATCC 25923 after 2 hrs by agar dilution. It is filed as functional, organism-based. Put shortly: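 Log-phase overnight culture inoculated at 10^6 cfu/mL into fresh Mueller-Hinton broth and shaken 1 hr at 35°C. Compound in DMSO then added at 1, 5 or 10 times the MIC, with MIC set by agar dilution in Mueller-Hinton II agar read after 24 hr at 37°C. Growth was followed by viable counts from plated dilutions (colonies counted after 24 hr) and OD 630 nm.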

The subject of assay [4] is Staphylococcus aureus. The assay is described as follows: Growth inhibition against penicillin-susceptible Staphylococcus ATCC 25923 aureus after 24 hrs. It is filed as functional, organism-based. The method, boiled down:
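Well-diffusion plate: 10^8 suspension in PBS pH 7.4 swabbed on TSA; 6-mm wells loaded with 20 μg compound (from 1 mg/mL DMSO stock), penicillin G 20 μg as comparator; 37°C, 24 h; growth-inhibition zones read.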

The test system of assay [5] is Staphylococcus aureus. Briefly: Inhibition of cell wall biosynthesis in Staphylococcus aureus assessed as cytoplasmic membrane rupture. It is filed as functional, organism-based. Put shortly: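 S. aureus ATCC 25923 lawns on TSA with 6-mm paper discs carrying 20 μg compound or penicillin G. SEM: after 24 h at 37°C, agar at the edge of inhibition zones cut out, glutaraldehyde-osmium fixed, gold/palladium coated, imaged for cell morphology. Light microscopy: after 4–5 h, cells lifted onto coverslips from zones, Gram-stained (safranin counterstain), viewed bright-field.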

Another assay relates to Escherichia coli. The assay is described as follows: Effect on pBR322 fragmentation at 5 to 100 uM after 24 hrs by agarose gel electrophoresis. The class given is functional. Put shortly: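 Supercoiled pBR322 (0.5 μg) in 50 mM sodium phosphate, pH 7.4, treated with 5–100 μM compound (added in DMSO; DMSO-only lane as control), 37°C for 24 h. Aliquots run on 1.2% agarose/TAE gel with ethidium bromide at 80 V/10 cm for 2.5 h, UV visualization of single- and double-strand breakage.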

The subject of assay [6] is Staphylococcus aureus. Briefly: Effect on DNA replication in Staphylococcus aureus ATCC 25923 assessed as inhibition of [3H]thymidine utilization after 30 mins relative to control. The class given is functional. Further details: scale not given: the % may be the effect or the level left. The method, boiled down: as §1
Assay [7] relates to Staphylococcus aureus. The assay is described as follows: Effect on fatty acid biosynthesis in Staphylococcus aureus RN4220 assessed as [3H]acetate uptake relative to control. The class given is functional, organism-based. The method, boiled down:
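Strain RN4220 grown at 37 °C to A600 0.11 (1.3 x 10^7 cfu/mL), split into 5 mL tubes; drug added at 1x or 2x MIC (final DMSO 2%), penicillin G 2xMIC and no-drug controls. After 5 min, 3H-acetate added (4 μCi/mL); 0.8 mL aliquots at 15, 30, 45, 60 min extracted with chloroform/methanol; uptake compared with controls.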

Take `CO[C@H]1/C=C/O[C@@]2(C)Oc3c(C)c(O)c4c(O)c(c(/C=N/N5CCN(C)CC5)c(O)c4c3C2=O)NC(=O)/C(C)=C\C=C\[C@H](C)[C@H](O)[C@@H](C)[C@@H](O)[C@@H](C)[C@H](OC(C)=O)[C@@H]1C` [RIFAMPIN]: the Activity in the assay on Staphylococcus aureus [1] is under 20%.
As for `CO[C@H]1C(=O)N(SC)[C@H]1c1ccccc1Cl`, the outcome in the assay with Staphylococcus aureus [2], in the assay on Staphylococcus aureus [3], in the assay on Staphylococcus aureus [4] and with Staphylococcus aureus [7] was Active. Moreover, the result in the assay with Staphylococcus aureus [5] and with Escherichia coli was inactive. The values for the Activity in the assay with Staphylococcus aureus [6] and with Staphylococcus aureus [1] were over 90% and 80%, respectively.
Take `O=C(O)c1cn(C2CC2)c2cc(N3CCNCC3)c(F)cc2c1=O` [CIPROFLOXACIN]: in the assay on Staphylococcus aureus [6], the Activity is reported as 65%.
As for `CC1(C)S[C@@H]2[C@H](NC(=O)Cc3ccccc3)C(=O)N2[C@H]1C(=O)O`, the result in the assay with Staphylococcus aureus [4] was inactive. For the same compound, the result with Staphylococcus aureus [5] was Active.
